The source made the active and inactive calls. The rule behind the calls is not given here.
Tests used:
Adenosine receptor A2a [1] = target: Adenosine receptor A2a (Homo sapiens, UniProt P29274); assay: Displacement of [3H]-ZM 241385 from human adenosine A2A receptor expressed in HEK293 cell membrane; assay type: cell membranes
Adenosine receptor A1 = target: T1, Adenosine receptor A1 (Homo sapiens, UniProt P30542); assay: Displacement of [3H]-DPCPX from human adenosine A1 receptor expressed in HEK293 cell membrane; assay type: cell membranes
T1 sequence (P30542 whole entry): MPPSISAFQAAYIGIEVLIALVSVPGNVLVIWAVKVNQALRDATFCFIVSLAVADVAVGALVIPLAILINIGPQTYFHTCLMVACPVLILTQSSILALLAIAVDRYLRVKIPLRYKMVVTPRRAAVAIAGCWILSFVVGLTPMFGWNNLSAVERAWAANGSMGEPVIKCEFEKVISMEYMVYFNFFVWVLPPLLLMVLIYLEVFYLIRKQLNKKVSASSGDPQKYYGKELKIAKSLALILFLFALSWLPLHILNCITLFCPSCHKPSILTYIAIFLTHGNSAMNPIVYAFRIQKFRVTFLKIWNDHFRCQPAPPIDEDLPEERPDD
Outline: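 Flp-In HEK293 cell line stably expressing the human receptor, crude membranes used at 1–2 µg protein. Pre-incubated 30 min at room temperature with 10 µg/mL adenosine deaminase. Then incubated 90 min with 1.0 nM [3H]-DPCPX and graded competitor in 50 mM Tris-HCl pH 7.4, 1 mM EDTA, 10 mM MgCl2. Nonspecific binding defined with 1 µM DPCPX. Separated by filtration on GF/C, counted by scintillation. Ki from IC50 via Cheng-Prusoff. Mean of at least two runs.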

Adenosine receptor A2a [2] = target: Adenosine receptor A2a (Rattus norvegicus, UniProt P30543); assay: Displacement of [3H]-ZM 241385 from rat adenosine A2A receptor expressed in CHO cell membrane; assay type: cell membranes
Adenosine receptor A2a (Rattus norvegicus, UniProt P30543), sequence (P30543 whole entry): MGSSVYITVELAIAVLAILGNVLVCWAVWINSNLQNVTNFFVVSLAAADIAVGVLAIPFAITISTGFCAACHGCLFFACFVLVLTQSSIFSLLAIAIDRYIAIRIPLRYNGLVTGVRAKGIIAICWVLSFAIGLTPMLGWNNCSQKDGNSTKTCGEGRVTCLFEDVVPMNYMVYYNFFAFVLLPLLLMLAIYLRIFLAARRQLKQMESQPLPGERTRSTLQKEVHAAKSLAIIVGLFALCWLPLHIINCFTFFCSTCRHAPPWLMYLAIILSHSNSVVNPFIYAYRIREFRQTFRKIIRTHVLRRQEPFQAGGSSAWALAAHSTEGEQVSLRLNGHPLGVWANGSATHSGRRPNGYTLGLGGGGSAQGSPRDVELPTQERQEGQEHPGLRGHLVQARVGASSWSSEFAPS

Homo sapiens = species on record: Homo sapiens; assay: Selectivity ratio of Ki for human adenosine A1 receptor to Ki for human adenosine A2A receptor
Outline: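 Stably transfected Flp-In HEK293 membranes with human A1 or A2A receptors (1–2 µg protein) were preincubated 30 min at room temp with adenosine deaminase. They were then incubated 90 min with competitor and 1.0 nM [3H]-DPCPX (A1) or 2.0 nM [3H]-ZM241385 (A2A). Nonspecific binding used 1 µM DPCPX or CGS15943. Filtration and scintillation counting followed. […] Ratio is A1 Ki/A2A Ki.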

[3] = target: Voltage-gated inwardly rectifying potassium channel KCNH2 (Homo sapiens, UniProt Q12809); assay: Inhibition of human ERG potassium current expressed in HEK293 cells by patch-clamp technique
Voltage-gated inwardly rectifying potassium channel KCNH2, sequence (Q12809 whole entry): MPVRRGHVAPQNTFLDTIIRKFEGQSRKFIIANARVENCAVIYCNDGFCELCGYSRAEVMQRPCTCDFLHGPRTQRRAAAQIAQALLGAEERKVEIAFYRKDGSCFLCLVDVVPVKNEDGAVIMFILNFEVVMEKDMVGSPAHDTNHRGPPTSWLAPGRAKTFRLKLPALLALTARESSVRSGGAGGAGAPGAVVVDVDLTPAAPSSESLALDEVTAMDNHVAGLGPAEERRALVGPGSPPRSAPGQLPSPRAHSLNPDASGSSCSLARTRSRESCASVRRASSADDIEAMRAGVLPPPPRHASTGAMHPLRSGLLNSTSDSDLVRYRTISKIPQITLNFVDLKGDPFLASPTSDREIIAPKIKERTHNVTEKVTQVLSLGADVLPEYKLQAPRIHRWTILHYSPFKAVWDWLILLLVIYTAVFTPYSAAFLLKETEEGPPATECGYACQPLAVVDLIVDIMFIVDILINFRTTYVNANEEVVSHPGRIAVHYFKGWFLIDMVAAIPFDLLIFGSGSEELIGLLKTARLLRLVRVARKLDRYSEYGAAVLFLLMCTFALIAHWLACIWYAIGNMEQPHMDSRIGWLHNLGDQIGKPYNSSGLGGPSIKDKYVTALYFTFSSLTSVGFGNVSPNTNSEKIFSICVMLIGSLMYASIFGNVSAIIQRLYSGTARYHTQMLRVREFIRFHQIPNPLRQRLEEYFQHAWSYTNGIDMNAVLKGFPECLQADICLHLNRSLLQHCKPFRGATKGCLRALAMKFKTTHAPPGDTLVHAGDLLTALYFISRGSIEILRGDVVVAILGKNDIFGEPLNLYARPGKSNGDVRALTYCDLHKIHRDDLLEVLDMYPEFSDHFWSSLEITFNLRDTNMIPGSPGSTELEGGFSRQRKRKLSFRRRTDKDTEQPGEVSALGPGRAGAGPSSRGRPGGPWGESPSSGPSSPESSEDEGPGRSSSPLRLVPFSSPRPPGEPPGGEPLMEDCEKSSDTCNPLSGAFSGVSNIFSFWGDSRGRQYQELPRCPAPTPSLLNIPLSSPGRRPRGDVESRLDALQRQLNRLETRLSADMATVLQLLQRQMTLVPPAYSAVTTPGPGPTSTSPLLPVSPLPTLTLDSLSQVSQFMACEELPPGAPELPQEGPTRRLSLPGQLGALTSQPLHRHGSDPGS

[4] = Drug level in Wistar rat brain at 30 mg/kg, po after 2 hrs; assay type: ADME, organism-based; design: dose 30 mg/kg, route oral; conditions: read-out: Drug uptake
Outline: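 Male Wistar rats, ∼220 g. Oral dose of 30 mg/kg in 5% cremophor in sterile water (5 mL/kg), with haloperidol 1.5 mg/kg ip 1 h before the bar test. Brain collected 2 h after dosing. Half-brain homogenates centrifuged, supernatant analysed by LC-MS/MS (positive ESI, MRM). Quantified against brain-matrix calibration standards by internal-standard peak-area ratio on a 1/x-weighted linear curve.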

Rattus norvegicus = assay: Effect on haloperidol-induced catalepsy in Wistar rat at 30 mg/kg, po after 2 hrs; assay type: functional, organism-based; design: dose 30 mg/kg
Outline: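 Male Wistar rats, ∼220 g, habituated 1 week, 24 per experiment. Oral dose of 30 mg/kg in 5% cremophor/sterile water (5 mL/kg) 2 h before testing, haloperidol 1.5 mg/kg ip 1 h before. Bar test: forepaws placed on 8.0 cm bar, three 30 s trials 3 min apart. Descent latency averaged per rat and compared with vehicle, p < 0.05.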

Cytochrome P450 2D6 = Cytochrome P450 2D6 (Homo sapiens, UniProt P10635); assay: Inhibition of CYP2D6; assay type: ADME
Cytochrome P450 2D6, sequence (P10635 whole entry): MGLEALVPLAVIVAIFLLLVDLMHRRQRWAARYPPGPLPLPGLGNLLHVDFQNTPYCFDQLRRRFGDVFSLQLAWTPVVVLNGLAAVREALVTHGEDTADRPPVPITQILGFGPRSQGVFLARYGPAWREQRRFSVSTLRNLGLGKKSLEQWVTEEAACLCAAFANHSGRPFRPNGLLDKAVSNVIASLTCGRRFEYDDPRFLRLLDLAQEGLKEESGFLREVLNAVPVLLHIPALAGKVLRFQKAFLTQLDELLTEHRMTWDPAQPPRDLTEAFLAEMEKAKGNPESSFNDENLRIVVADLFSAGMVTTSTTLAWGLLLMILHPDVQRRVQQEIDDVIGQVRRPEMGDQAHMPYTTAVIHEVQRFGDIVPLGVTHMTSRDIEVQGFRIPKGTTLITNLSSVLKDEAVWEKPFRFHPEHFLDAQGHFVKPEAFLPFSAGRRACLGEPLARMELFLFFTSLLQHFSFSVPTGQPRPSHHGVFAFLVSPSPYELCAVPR

Cytochrome P450 3A4 = Cytochrome P450 3A4 (Homo sapiens, UniProt P08684); assay: Inhibition of CYP3A4; assay type: ADME
Cytochrome P450 3A4, sequence (P08684 whole entry): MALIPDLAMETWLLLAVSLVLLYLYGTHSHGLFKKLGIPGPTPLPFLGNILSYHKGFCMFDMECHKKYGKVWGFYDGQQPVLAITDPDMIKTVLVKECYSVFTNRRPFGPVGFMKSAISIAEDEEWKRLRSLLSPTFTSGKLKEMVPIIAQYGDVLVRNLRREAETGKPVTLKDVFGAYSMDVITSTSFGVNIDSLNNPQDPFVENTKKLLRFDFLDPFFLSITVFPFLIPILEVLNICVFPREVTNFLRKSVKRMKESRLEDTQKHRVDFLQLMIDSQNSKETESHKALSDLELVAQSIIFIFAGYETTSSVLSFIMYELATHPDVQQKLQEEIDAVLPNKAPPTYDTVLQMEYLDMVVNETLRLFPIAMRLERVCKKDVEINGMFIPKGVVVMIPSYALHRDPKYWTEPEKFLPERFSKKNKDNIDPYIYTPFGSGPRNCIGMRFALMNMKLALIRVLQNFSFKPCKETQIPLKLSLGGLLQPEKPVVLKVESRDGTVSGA

Adenosine receptor A2a (Homo sapiens, UniProt P29274), sequence (P29274 whole entry): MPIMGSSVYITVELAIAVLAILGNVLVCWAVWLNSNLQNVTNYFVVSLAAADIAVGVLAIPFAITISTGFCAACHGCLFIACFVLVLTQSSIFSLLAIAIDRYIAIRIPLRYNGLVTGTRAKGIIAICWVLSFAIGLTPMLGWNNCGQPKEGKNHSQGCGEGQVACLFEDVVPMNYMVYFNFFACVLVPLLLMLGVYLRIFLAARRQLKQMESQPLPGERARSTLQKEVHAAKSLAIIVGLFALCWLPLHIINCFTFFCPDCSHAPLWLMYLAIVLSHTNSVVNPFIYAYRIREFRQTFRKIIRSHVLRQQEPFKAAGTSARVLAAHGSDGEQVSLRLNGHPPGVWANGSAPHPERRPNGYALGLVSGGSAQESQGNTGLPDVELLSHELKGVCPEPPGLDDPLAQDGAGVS

| SMILES | Ki (Adenosine receptor A2a [1]) | Ki (Adenosine receptor A1) | Ki (Adenosine receptor A2a [2]) | Ratio Ki (Homo sapiens) | Inhibition (Cytochrome P450 2D6) | Inhibition (Cytochrome P450 3A4) | IC50 [3] | concentration at 2 h [4] | Activity (Rattus norvegicus) |
| --- | --- | --- | --- | --- | --- | --- | --- | --- | --- |
| Cc1cc(C)n(-c2cc(NC(=O)CN3CCC[C@H](CN(C)C)C3)nc(-c3ccc(C)o3)n2)n1 | 10 nM | 890 nM | 87 nM | 89 |  |  |  |  |  |
| Cc1cc(C)n(-c2cc(NC(=O)CN3CC[C@H](OC(C)C)C3)nc(-c3ccc(C)o3)n2)n1 | 86 nM | 2300 nM |  | 27 |  |  |  |  |  |
| CCN[C@@H]1CCN(CC(=O)Nc2cc(-n3nc(C)cc3C)nc(-c3ccc(C)o3)n2)C1 | 3.8 nM | 270 nM |  | 71 |  |  |  |  |  |
| Cc1cc(C)n(-c2cc(NC(=O)CN3CC[C@@H](CN(C)C)C3)nc(-c3ccc(C)o3)n2)n1 | 2.1 nM | 220 nM | 27.8 nM |  |  |  |  |  |  |
| Cc1cc(C)n(-c2cc(NC(=O)CC3CCN(C)CC3)nc(-c3ccc(C)o3)n2)n1 | 5.4 nM | 1020 nM | 103 nM |  |  |  |  |  |  |
| Cc1cc(C)n(-c2cc(NC(=O)CN3CC[C@H](CN(C)C)C3)nc(-c3ccc(C)o3)n2)n1 | 11 nM | 550 nM | 34 nM |  |  |  |  |  |  |
| Cc1cc(C)n(-c2cc(NC(=O)CCN3CC[C@H](N(C)C)C3)nc(-c3ccc(C)o3)n2)n1 | 2.4 nM | 630 nM | 41 nM | 263 |  |  | 2280 nM | 250 ng/g | Active |
| Cc1cc(C)n(-c2cc(NC(=O)CN3CCCOCC3)nc(-c3ccc(C)o3)n2)n1 | 6 nM | 630 nM | 230 nM | 105 |  |  |  |  |  |
| CCN[C@H]1CCN(CC(=O)Nc2cc(-n3nc(C)cc3C)nc(-c3ccc(C)o3)n2)C1 | 2.5 nM | 370 nM | 37 nM | 148 |  |  | 420 nM |  |  |
| Cc1cc(C)n(-c2cc(NC(=O)CCN(C)C)nc(-c3ccc(C)o3)n2)n1 | 2.1 nM | 210 nM | 43 nM |  |  |  |  |  |  |
| CCN(CC)[C@H]1CCN(CC(=O)Nc2cc(-n3nc(C)cc3C)nc(-c3ccc(C)o3)n2)C1 | 4.4 nM | 2600 nM | 155 nM | 591 |  |  |  |  |  |
| Cc1cc(C)n(-c2cc(NC(=O)CN3CCCN(C)CC3)nc(-c3ccc(C)o3)n2)n1 | 10 nM | 2100 nM | 46.7 nM | 210 |  |  | 285 nM |  |  |
| Cc1cc(C)n(-c2cc(NC(=O)CN3CCC[C@@H](CN(C)C)C3)nc(-c3ccc(C)o3)n2)n1 | 1.5 nM | 71 nM | 14 nM | 47 |  |  |  |  |  |

Further lines, with some results ahead:

| Ki (Adenosine receptor A2a [1]) | Ki (Adenosine receptor A1) | Ki (Adenosine receptor A2a [2]) | Ratio Ki (Homo sapiens) | Inhibition (Cytochrome P450 2D6) | Inhibition (Cytochrome P450 3A4) | SMILES | IC50 [3] | concentration at 2 h [4] | Activity (Rattus norvegicus) |
| --- | --- | --- | --- | --- | --- | --- | --- | --- | --- |
| 11 nM | 1880 nM | 270 nM | 171 |  |  | CCN1CCN(CC(=O)Nc2cc(-n3nc(C)cc3C)nc(-c3ccc(C)o3)n2)CC1 |  |  |  |
| 3.7 nM | 940 nM | 160 nM | 254 |  |  | Cc1cc(C)n(-c2cc(NC(=O)CN3CC[C@H](N(C)C)C3)nc(-c3ccc(C)o3)n2)n1 | 600 nM | 1900 ng/g | Active |
| 4 nM | 262 nM |  | 66 |  |  | Cc1cc(C)n(-c2cc(NC(=O)CN3CC[C@@H](N(C)C)C3)nc(-c3ccc(C)o3)n2)n1 |  |  |  |
| 2.9 nM | 380 nM | 25 nM | 131 |  |  | Cc1cc(C)n(-c2cc(NC(=O)CN3CCC(CN(C)C)CC3)nc(-c3ccc(C)o3)n2)n1 | 1670 nM |  |  |
| 8.6 nM | 347 nM |  | 40 |  |  | Cc1cc(C)n(-c2cc(NC(=O)CN3CCCC3)nc(-c3ccc(C)o3)n2)n1 |  |  |  |
| 15 nM | 1210 nM | 1600 nM | 81 |  |  | COC1CCN(CC(=O)Nc2cc(-n3nc(C)cc3C)nc(-c3ccc(C)o3)n2)CC1 |  |  |  |
| 3.6 nM | 540 nM | 170 nM | 150 |  |  | CC(=O)N1CCN(CC(=O)Nc2cc(-n3nc(C)cc3C)nc(-c3ccc(C)o3)n2)CC1 |  |  |  |
| 5.7 nM | 500 nM | 430 nM | 88 |  |  | Cc1cc(C)n(-c2cc(NC(=O)CN3CCOCC3)nc(-c3ccc(C)o3)n2)n1 |  |  |  |
|  |  | 131 nM | 71 | Not Active | Not Active | Cc1cc(C)n(-c2cc(NC(=O)CN3CCN(C)CC3)nc(-c3ccc(C)o3)n2)n1 | 950 nM |  |  |

Source: ChEMBL document CHEMBL1142327, “2-Amino-N-pyrimidin-4-ylacetamides as A2A receptor antagonists: 2. Reduction of hERG activity, observed species selectivity, and structure-activity relationships” (J Med Chem, 2008)
